Laboratory results published in ChEMBL document CHEMBL1641397, “Camphoratins A-J, potent cytotoxic and anti-inflammatory triterpenoids from the fruiting body of Taiwanofungus camphoratus” (J Nat Prod, 2010).

Assays:
[1] = Cytotoxicity against human KBVIN cells after 3 days by sulforhodamine B assay; type: functional, cell-based
How it was run: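 KB and vincristine-selected KB-VIN grown in RPMI-1640 with 25 mM HEPES and 10% FBS at 37 °C. KB-VIN challenged with 0.5 μg/mL vincristine every two weeks, drug withdrawn at least one day before use. Seeded at 5000 cells/well, compounds at 20 down to 0.16 μM for 3 days. TCA fixation, SRB stain, absorbance at 562 nm. EC50 interpolated, average of at least two independent determinations.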

[2] = Antiinflammatory activity in human PMNC cells assessed as inhibition of fMLP-induced NOX-dependent ROS production up to 50 uM; type: functional, cell-based
KB [3] = experiment: Cytotoxicity against human KB cells after 3 days by sulforhodamine B assay; type: functional, cell-based
BV-2 [4] = experiment: Antiinflammatory activity in mouse BV2 cells assessed as inhibition of NOX-dependent ROS production up to 50 uM; type: functional, cell-based
BV-2 [5] = experiment: Antiinflammatory activity in mouse BV2 cells assessed as inhibition of LPS-induced iNOS-dependent nitrite production after 24 hrs by Griess method; type: functional, cell-based
KB [6] = experiment: Cytotoxicity against human KB cells at 20 uM after 3 days by sulforhodamine B assay; type: functional, cell-based
How it was run: (§1)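 KB or KB-VIN cells (KB-VIN held under intermittent 0.5 μg/mL vincristine, withdrawn at least one day before use). Seeded at 5000 cells/well and exposed to compound at 20 μM for 3 days. Cells fixed with TCA, stained with SRB, absorbance read at 562 nm. Value is % inhibition of growth versus untreated cells.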

[7] = Cytotoxicity against human KBVIN cells at 20 uM after 3 days by sulforhodamine B assay; type: functional; details: 72 h; how it was run: as §1
[8] = Homo sapiens, KBVIN, 72 h, read-out: EC50
[9] = Homo sapiens, PMNC, read-out: IC50
[10] = Homo sapiens, KB, 72 h, read-out: EC50
[11] = Mus musculus, BV-2, read-out: IC50
[12] = Mus musculus, BV-2, 24 h, read-out: IC50

For `C=C(CC[C@@H](C)[C@H]1CC[C@H]2C3=C(C(=O)C[C@]12C)[C@@]1(C)CCC(=O)[C@@H](C)[C@@H]1CC3)C(C)C(=O)O` (stereo not given in full) [ANTCIN A], the EC50 [1, 8] was 10 µM, the IC50 [2, 9] was 29.2 µM and the EC50 (KB [3]; [10]) was 4.9 µM. It also gave an IC50 (BV-2 [4]; [11]) of 45.9 µM and an IC50 (BV-2 [5]; [12]) of 4.1 µM.

With `C=C(CC[C@@H](C)[C@H]1CC[C@H]2C3=C(C(=O)C[C@]12C)[C@@]1(C)CC[C@@H](O)[C@](C)(O)[C@@H]1C[C@@H]3O)C(C)C(=O)O` (stereo not given in full) [ANTCIN K] the EC50 ([1]; kbvin) was “Not Active”, the IC50 [2, 9] was 47.2 µM and the EC50 (KB [3]; kb) was “Not Active”. For the same compound, the IC50 (BV-2 [4]; bv-2) was “Not Active” and the IC50 (BV-2 [5]; bv-2) was “Not Active”.

With `C=C(CC[C@@H](C)[C@H]1CC[C@H]2C3=C(C(=O)[C@H](O)[C@]12C)[C@@]1(C)CC[C@@H](O)[C@@H](C)[C@@H]1C[C@@H]3O)C(C)C(=O)O` (stereo not given in full) [CAMPHORATIN A] the EC50 ([1]; kbvin) was “Not Active” and the EC50 (KB [6]; kb) was “Not Active”.

With `C=C(CC[C@@H](C)[C@H]1CC[C@H]2C3=C(C(=O)C[C@]12C)[C@@]1(C)CC[C@@H](O)[C@@H](C)[C@@H]1C[C@@H]3O)C(C)C(=O)O` (stereo not given in full) [CAMPHORATIN B] the EC50 ([1]; kbvin) was “Not Active”, the IC50 [2, 9] was 32.1 µM and the IC50 (BV-2 [4]; bv-2) was “Not Active”. The IC50 (BV-2 [5]; [12]) was 15.7 µM.

Compound `C=C(CC[C@@H](C)[C@H]1CC[C@H]2C3=C(C(=O)C[C@]12C)[C@@]1(C)CC[C@@H](O)[C@](C)(O)[C@@H]1CC3=O)C(C)C(=O)O` (stereo not given in full) [CAMPHORATIN C] has an EC50 [1, 8] of 2.3 µM and an EC50 (KB [3]; [10]) of 0.3 µM.

For `C=C(CC[C@@H](C)[C@H]1CC[C@H]2C3=C(C(=O)C[C@]12C)[C@@]1(C)CCC(=O)[C@@H](C)[C@@H]1C[C@@H]3O)C(C)C(=O)O` (stereo not given in full) [CAMPHORATIN D], the EC50 ([1]; kbvin) was “Not Active”, the IC50 [2, 9] was 22.6 µM and the EC50 (KB [3]; kb) was “Not Active”. The IC50 (BV-2 [4]; bv-2) was “Not Active” and the IC50 (BV-2 [5]; [12]) was 4.2 µM.

`C=C(CC[C@@H](C)[C@H]1CC[C@H]2C3=C(C(=O)C[C@]12C)[C@@]1(C)CC[C@@H](O)[C@@H](C)[C@@H]1CC3=O)C(C)C(=O)OC` (stereo not given in full) [CAMPHORATIN E] gave an EC50 [1, 8] of 2.7 µM and an EC50 (KB [3]; [10]) of 0.45 µM.

Work on `C=C(CC[C@@H](C)[C@H]1CC[C@H]2C3=C(C(=O)C[C@]12C)[C@@]1(C)CCC(=O)[C@@H](C)[C@@H]1C[C@@H]3O)C(C)C(=O)OC` (stereo not given in full) [CAMPHORATIN F] yielded an EC50 [1, 8] of 2.9 µM, an IC50 [2, 9] of 11.2 µM and an EC50 (KB [3]; [10]) of 2 µM. The IC50 (BV-2 [4]; bv-2) was “Not Active” and the IC50 (BV-2 [5]; [12]) was 2.5 µM.

For `C=C(CC[C@@H](C)[C@H]1CC[C@H]2C3=C(C(=O)C[C@]12C)[C@@]1(C)CCC(=O)[C@@H](C)[C@@H]1C[C@H]3O)C(C)C(=O)O` (stereo not given in full) [CAMPHORATIN G], the EC50 [1, 8] was 17.5 µM and the EC50 (KB [3]; [10]) was 15 µM.

For `C=C(CC[C@@H](C)[C@H]1CC[C@H]2C3=C(C(=O)C[C@]12C)[C@@]1(C)CCC(=O)[C@@H](C)[C@@H]1CC3)C(C)C` [CAMPHORATIN H], the EC50 ([1]; kbvin) was “Not Active” and the EC50 (KB [3]; kb) was “Not Active”.

With `C[C@H](/C=C/[C@H](C)[C@H](C)CO)[C@H]1CC[C@H]2C3=CC[C@H]4CC(=O)CC[C@]4(C)[C@H]3CC[C@]12C` [CAMPHORATIN I] the EC50 ([1]; kbvin) was “Not Active”, the IC50 [2, 9] was 17.5 µM and the EC50 (KB [3]; kb) was “Not Active”. For the same compound, the IC50 (BV-2 [4]; bv-2) was “Not Active” and the IC50 (BV-2 [5]; [12]) was 12.7 µM.

For `C=C(CC[C@@H](C)[C@H]1CC[C@@H]2C3=C(C(=O)C[C@@]21C)[C@@]1(C)CCC(=O)[C@@H](C)[C@@H]1CC3)C(C)C(=O)OC` (stereo not given in full) [CAMPHORATIN J], the EC50 ([1]; kbvin) was “Not Active”, the IC50 [2, 9] was 15.8 µM and the EC50 (KB [3]; kb) was “Not Active”. The IC50 (BV-2 [4]; bv-2) was “Not Active” and the IC50 (BV-2 [5]; [12]) was 1.6 µM.

With `c1ccc2c(c1)[I+]c1ccccc1-2` [DIPHENYLENEIODONIUM] the IC50 (BV-2 [4]; [11]) was 0.4 µM.

In the case of `CC(C)[C@@H](C)/C=C/[C@@H](C)[C@H]1CC[C@@H]2[C@]1(C)CC[C@H]1[C@]23C=C[C@]2(C[C@@H](O)CC[C@]12C)OO3` [ERGOSTEROL PEROXIDE], the IC50 [2, 9] is reported as 20.3 µM, the IC50 (BV-2 [4]; bv-2) is reported as “Not Active” and the IC50 (BV-2 [5]; [12]) is reported as 6.3 µM.

With `CC(C)[C@@H](C)/C=C/[C@@H](C)[C@H]1CC[C@H]2C3=CC=C4C[C@@H](O)CC[C@]4(C)[C@H]3CC[C@]12C` [ERGOSTEROL] the IC50 [2, 9] was 27.9 µM, the IC50 (BV-2 [4]; bv-2) was “Not Active” and the IC50 (BV-2 [5]; [12]) was 30.6 µM.

With `COc1cc([C@@H]2c3cc4c(cc3[C@@H](O[C@@H]3O[C@@H]5CO[C@@H](C)O[C@H]5[C@H](O)[C@H]3O)[C@H]3COC(=O)[C@H]23)OCO4)cc(OC)c1O` [ETOPOSIDE] the EC50 [1, 8] was greater than 36 µM and the EC50 (KB [3]; [10]) was 4.5 µM.

For `C=C(CC[C@@H](C)[C@H]1CC[C@H]2C3=C(C[C@H](O)[C@]12C)[C@@]1(C)CC[C@@H](O)[C@@H](C)[C@@H]1CC3=O)C(C)C(=O)OC` (stereo not given in full) [METHYL ANTCINATE H], the EC50 ([1]; kbvin) was “Not Active”, the IC50 [2, 9] was 18.1 µM and the EC50 (KB [3]; kb) was “Not Active”. The IC50 (BV-2 [4]; [11]) was 16 µM and the IC50 (BV-2 [5]; [12]) was 2.5 µM.

Work on `C=C(CC[C@@H](C)[C@H]1CC[C@H]2C3=C(C(=O)C[C@]12C)[C@@]1(C)CCC(=O)[C@@H](C)[C@@H]1CC3=O)C(C)C(=O)OC` (stereo not given in full) [ZHANKUIC ACID A METHYL ESTER] yielded an EC50 [1, 8] greater than 20 µM, an IC50 [2, 9] of 8.4 µM and an inhibition at 20 µM [7] of 25%. The EC50 (KB [3]; [10]) was greater than 20 µM, the IC50 (BV-2 [4]; bv-2) was “Not Active” and the IC50 (BV-2 [5]; [12]) was 0.6 µM. It also gave an inhibition at 20 µM (KB [6]; Homo sapiens, KB, 72 h) of 21%.

Work on `C=C(CC[C@@H](C)[C@H]1CC[C@H]2C3=C(C(=O)C[C@]12C)[C@@]1(C)CCC(=O)[C@@H](C)[C@@H]1CC3=O)C(C)C(=O)O` (stereo not given in full) [ZHANKUIC ACID A] yielded an EC50 [1, 8] of 6.2 µM, an IC50 [2, 9] of 22.1 µM and an EC50 (KB [3]; [10]) of 3 µM. For the same compound, the IC50 (BV-2 [4]; bv-2) was “Not Active” and the IC50 (BV-2 [5]; [12]) was 3.6 µM.

In the case of `C=C(CC[C@@H](C)[C@H]1CC[C@H]2C3=C(C(=O)C[C@]12C)[C@@]1(C)CC[C@@H](O)[C@@H](C)[C@@H]1CC3=O)C(C)C(=O)O` (stereo not given in full) [ZHANKUIC ACID B], the EC50 [1, 8] is reported as 8.5 µM, the IC50 ([2]; pmnc) is reported as “Not Active” and the EC50 (KB [3]; [10]) is reported as 7.3 µM. For the same compound, the IC50 (BV-2 [4]; bv-2) was “Not Active” and the IC50 (BV-2 [5]; [12]) was 9.6 µM.

With `C=C(CC[C@@H](C)[C@H]1CC[C@H]2C3=C(C(=O)[C@H](O)[C@]12C)[C@@]1(C)CC[C@@H](O)[C@@H](C)[C@@H]1CC3=O)C(C)C(=O)O` (stereo not given in full) [ZHANKUIC ACID C] the EC50 [1, 8] was 6.4 µM, the IC50 ([2]; pmnc) was “Not Active” and the EC50 (KB [3]; [10]) was 15.5 µM. The IC50 (BV-2 [4]; [11]) was 40.3 µM and the IC50 (BV-2 [5]; [12]) was 16.2 µM.
